Experimental findings from ChEMBL document CHEMBL4130552, “Design, synthesis and biological evaluation of novel benzimidazole amidines as potent multi-target inhibitors for the treatment of non-small cell lung cancer” (Eur J Med Chem, 2018) are described below.

Where only a bound is given, the exact number is not on record here.

For one assay, the system named is CFPAC-1. As to the kind of experiment: Antiproliferative activity against human CFPAC-1 cells after 72 hrs by MTT assay. The assay is classed as functional, cell-based. Conditions: CFPAC-1, 72 h. A digest of the protocol:
(§1)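 Cells seeded at 5000/well on day 0 in medium with 10% FBS, 2 mM L-glutamine, penicillin/streptomycin, 37 °C, 5% CO2. Compounds added at five 10-fold dilutions with DMSO ≤0.1%, then 72 h exposure. MTT absorbance converted to percentage growth versus untreated wells. IC50 by linear regression between bracketing concentrations. Quadruplicate points, three independent experiments.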

The next assay relates to HeLa. As to the kind of experiment: Antiproliferative activity against human HeLa cells after 72 hrs by MTT assay. Format: functional, cell-based. A digest of the protocol: as §1
In general terms: Tetrazolium dyes change colour on reduction, which living cells bring about.

A further assay relates to SW-620. As to the kind of experiment: Antiproliferative activity against human SW620 cells after 72 hrs by MTT assay. Conditions: SW-620, 72 h. The assay is classed as functional, cell-based. A digest of the protocol: as §1
A further assay deals with A549. As to the kind of experiment: Antiproliferative activity against human A549 cells after 72 hrs by MTT assay. Format: functional, cell-based. The conditions noted are these: A549, 72 h. A digest of the protocol: as §1
For another assay, the system named is WI-38. As to the kind of experiment: Antiproliferative activity against human WI38 cells after 72 hrs by MTT assay. The conditions noted are these: WI-38, 72 h. Format: cell-based. A digest of the protocol:
as §1

Usually IC50 stands for the concentration needed to halve the response being measured. High values mean lower potency, low ones higher potency. Turning to `N=C(N)c1ccc2[nH]c(-c3ccc(OCc4cn(-c5ccccc5)nn4)cc3)nc2c1`, the IC50 was 29.9 µM with CFPAC-1; 18.8 µM in the assay on HeLa; 31.5 µM with SW-620; 53.3 µM in the assay with A549; 8.08 µM in the assay on WI-38.

Consider `CC(C)NC(=N)c1ccc2[nH]c(-c3ccc(OCc4cn(-c5ccc(I)cc5)nn4)cc3)nc2c1`, for which the IC50 is 5.13 µM in the assay on CFPAC-1; 0.51 µM with HeLa; 0.69 µM in the assay with SW-620; 0.08 µM in the assay on A549; 0.2 µM with WI-38.

For `FC(F)(F)c1ccc(-n2cc(COc3ccc(-c4nc5cc(C6=NCCN6)ccc5[nH]4)cc3)nn2)cc1`, the 50% inhibitory concentration (IC50) in the assay on CFPAC-1 came out at 0.65 µM; in the assay with HeLa, 2.69 µM; in the assay on SW-620, 6.35 µM; in the assay with A549, 0.59 µM; in the assay with WI-38, 0.69 µM.

Regarding `Ic1ccc(-n2cc(COc3ccc(-c4nc5cc(C6=NCCN6)ccc5[nH]4)cc3)nn2)cc1`, the IC50 is 0.86 µM in the assay on CFPAC-1; 0.42 µM with HeLa; 0.37 µM in the assay on SW-620; > 100 µM in the assay on A549; 0.22 µM in the assay with WI-38.

As for `CC(C)NC(=N)c1ccc2[nH]c(-c3ccc(OCc4cn(Cc5ccc(Cl)cc5)nn4)cc3)nc2c1`, the IC50 in the assay on CFPAC-1 is > 100 µM; with HeLa it was > 100 µM; in the assay with SW-620, 36.5 µM; in the assay with A549 it was 4.98 µM; with WI-38, 0.7 µM.

On to `Clc1ccc(-n2cc(COc3ccc(-c4nc5ccc(Cl)cc5[nH]4)cc3)nn2)cc1`, for which the IC50 amounted to 3.74 µM in the assay with CFPAC-1; 3.54 µM in the assay on HeLa; 4.28 µM in the assay on SW-620; 2.91 µM in the assay on A549; 1.52 µM with WI-38.

In the case of `CC(C)NC(=N)c1ccc2[nH]c(-c3ccc(OCc4cn(-c5ccccc5)nn4)cc3)nc2c1`, the IC50 with CFPAC-1 is > 100 µM; in the assay on HeLa, 16.6 µM; in the assay on SW-620, 62.1 µM; in the assay on A549, > 100 µM; in the assay on WI-38 it was 0.99 µM.

On to `Clc1ccc(-n2cc(COc3ccc(-c4nc5cc(C6=NCCN6)ccc5[nH]4)cc3)nn2)cc1`, for which the IC50 in the assay on CFPAC-1 was determined as 16.9 µM; with HeLa, 0.22 µM; in the assay on SW-620, 3.65 µM; in the assay on A549 it was 0.06 µM; in the assay with WI-38 it was 2.24 µM.

For the compound `O=c1[nH]cc(F)c(=O)[nH]1` [FLUOROURACIL], in the assay with A549, half-maximal inhibition (IC50) was put at 2.8 µM.

As to `N=C(N)c1ccc2[nH]c(-c3ccc(OCc4cn(-c5ccc(F)cc5)nn4)cc3)nc2c1`, the IC50 in the assay with CFPAC-1 was > 100 µM; with HeLa, 7.39 µM; in the assay on SW-620, 37.9 µM; with A549, 81 µM; with WI-38, 0.7 µM.

For the compound `Clc1ccc(-n2cc(-c3nc4cc(C5=NCCN5)ccc4[nH]3)nn2)cc1`, the half-maximal inhibitory concentration (IC50) came out at 0.83 µM in the assay on CFPAC-1; 0.69 µM with HeLa; 1.67 µM in the assay on SW-620; 3.86 µM in the assay with A549; 2.72 µM in the assay on WI-38.

On to `Clc1ccc(-n2cc(COc3ccc(-c4nc5ccccc5[nH]4)cc3)nn2)cc1`, for which the IC50 is > 100 µM with CFPAC-1; > 100 µM with HeLa; 99.3 µM in the assay with SW-620; 7.96 µM in the assay on A549; 1.11 µM in the assay on WI-38.

For `N=C(N)c1ccc2[nH]c(-c3ccc(OCc4cn(-c5ccc(Cl)cc5)nn4)cc3)nc2c1`, the IC50 stood at 18.5 µM in the assay with CFPAC-1; 0.8 µM with HeLa; 7.57 µM in the assay on SW-620; 0.05 µM in the assay on A549; 5.03 µM in the assay with WI-38.

As to `N=C(N)c1ccc2[nH]c(-c3ccc(OCc4cn(-c5ccc(I)cc5)nn4)cc3)nc2c1`, the concentration for half-maximal inhibition (IC50) in the assay on CFPAC-1 was determined as 21.5 µM; in the assay with HeLa it was 6.45 µM; in the assay with SW-620 it was 0.95 µM; with A549, 0.45 µM; with WI-38, 0.62 µM.

Consider `CC(C)NC(=N)c1ccc2[nH]c(-c3ccc(OCc4cn(Cc5ccccc5)nn4)cc3)nc2c1`, for which the IC50 in the assay on CFPAC-1 is > 100 µM; with HeLa it was 8.8 µM; in the assay with SW-620, 58.6 µM; in the assay on A549, 6.18 µM; in the assay with WI-38, 65.4 µM.

Regarding `N=C(N)c1ccc2[nH]c(-c3ccc(OCc4cn(Cc5ccccc5)nn4)cc3)nc2c1`, the IC50 in the assay on CFPAC-1 came out at 34.4 µM; in the assay on HeLa, 13.7 µM; with SW-620 it was 30.9 µM; with A549, 9.47 µM; with WI-38, 0.89 µM.

In the case of `CC(C)NC(=N)c1ccc2[nH]c(-c3cn(-c4ccc(Cl)cc4)nn3)nc2c1`, the IC50 with CFPAC-1 came out at 16 µM; in the assay with HeLa, 0.85 µM; with SW-620 it was 32.5 µM; in the assay with A549, 27.1 µM; in the assay on WI-38 it was 6.85 µM.

For `Fc1ccc(-n2cc(COc3ccc(-c4nc5cc(C6=NCCN6)ccc5[nH]4)cc3)nn2)cc1`, the IC50 is > 100 µM in the assay on CFPAC-1; 0.98 µM in the assay on HeLa; 2.31 µM with SW-620; > 100 µM in the assay on A549; 0.09 µM with WI-38.

For `CC(C)NC(=N)c1ccc2[nH]c(-c3ccc(OCc4cn(-c5ccc(C(F)(F)F)cc5)nn4)cc3)nc2c1`, the concentration for half-maximal inhibition (IC50) is > 100 µM in the assay with CFPAC-1; 13.7 µM with HeLa; 50.1 µM in the assay with SW-620; 85.8 µM in the assay on A549; 0.32 µM in the assay with WI-38.

In the case of `CC(C)NC(=N)c1ccc2[nH]c(CCc3cn(-c4ccc(Cl)cc4)nn3)nc2c1`, the IC50 in the assay with CFPAC-1 came to 36.1 µM; in the assay on HeLa it was 3.11 µM; in the assay on SW-620, 56.8 µM; with A549, 33.4 µM; in the assay on WI-38, 3.71 µM.

In the case of `N=C(N)c1ccc2[nH]c(-c3ccc(OCc4cn(-c5ccc(C(F)(F)F)cc5)nn4)cc3)nc2c1`, the IC50 was determined as 2.09 µM with CFPAC-1; 0.32 µM in the assay on HeLa; 0.36 µM in the assay with SW-620; 0.84 µM in the assay with A549; 0.52 µM in the assay with WI-38.

As for `c1ccc(-n2cc(COc3ccc(-c4nc5cc(C6=NCCN6)ccc5[nH]4)cc3)nn2)cc1`, the IC50 turned out to be 26.2 µM in the assay on CFPAC-1; 7.78 µM in the assay on HeLa; 29.6 µM with SW-620; 49.7 µM in the assay on A549; 0.1 µM with WI-38.

For `CC(C)NC(=N)c1ccc2[nH]c(-c3ccc(OCc4cn(-c5ccc(F)cc5)nn4)cc3)nc2c1`, the IC50 in the assay on CFPAC-1 came out at 0.71 µM; in the assay on HeLa it was 0.59 µM; with SW-620, 37.9 µM; in the assay with A549, 8.37 µM; in the assay with WI-38, 0.66 µM.
